Source: PubChem
procasp7 counter: procaspase-7 activators, primary screen, counter-screen for procaspase-3 activator project, biochemical, absorbance, HTS, human. Caspase-7 (Homo sapiens), P55210. recombinant procaspase-7, Ac-DEVD-pNA absorbance 405 nm; D23A/D198A/D206A triple mutant, cannot self-cleave; scale: DMSO 0, 5 µM enzyme 100. activation, % at 8.5 µM. actives 0.093% (n = 330,000). AID 463210, 2010;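 active means percent activation above the screen-wide mean plus 3 SD, cut at about 25% in these data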
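Test system: Procaspase-7 triple mutant (PC-7 D3A). Also added: Ac-DEVD-pNA substrate, 400 µM as added. Schedule: 1 h enzyme–compound preincubation and 2 h substrate reaction, both 25 °C. Signal: p-Nitroaniline absorbance at 405 nm, read at 0 and 120 min. Control set: low DMSO alone, high DMSO plus 5 µM PC-7.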
proCasp3 act: activators of human procaspase-3 D3A mutant, primary screen, biochemical, absorbance, PC-3 D3A mutant, single concentration | Caspase-3 (Homo sapiens), P42574 | recombinant procaspase-3 D3A, Ac-DEVD-pNA absorbance 405 nm | activation, % at 8.5 µM | actives 0.11% (n = 330,000) | AID 463141, 2010;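 active means activation above the mean of all tested compounds plus 3 SD, cut at about 21% in these data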
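Assay system – Procaspase-3 D3A mutant · Benchmarks – DMSO low control, extra-enzyme high control · Technique – 405 nm absorbance of p-nitroaniline, reads at 0 and 120 min · Doses – 8.5 µM nominal · Measure – % activation between DMSO and enzyme-spiked controls · Also added – Ac-DEVD-pNA chromogenic peptide substrate · Schedule – 1 h compound preincubation, 2 h substrate hydrolysis at 25 °C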
CHT allo act: CHT positive allosteric modulators, primary screen, cell-based, membrane potential dye, choline EC20 | High affinity choline transporter 1 (Homo sapiens), Q9GZV3 | CHT-expressing cells; stronger effect = higher value; LV-AA mutant CHT in HEK293 cells | B-score at 10 µM | actives 0.49% (n = 310,000) | AID 488977, 2010;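 active means initial fluorescence not abnormally high and integrated response B-score, plate-corrected, over 3 SD above library mean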
Target sequence (Q9GZV3 whole entry, looked up): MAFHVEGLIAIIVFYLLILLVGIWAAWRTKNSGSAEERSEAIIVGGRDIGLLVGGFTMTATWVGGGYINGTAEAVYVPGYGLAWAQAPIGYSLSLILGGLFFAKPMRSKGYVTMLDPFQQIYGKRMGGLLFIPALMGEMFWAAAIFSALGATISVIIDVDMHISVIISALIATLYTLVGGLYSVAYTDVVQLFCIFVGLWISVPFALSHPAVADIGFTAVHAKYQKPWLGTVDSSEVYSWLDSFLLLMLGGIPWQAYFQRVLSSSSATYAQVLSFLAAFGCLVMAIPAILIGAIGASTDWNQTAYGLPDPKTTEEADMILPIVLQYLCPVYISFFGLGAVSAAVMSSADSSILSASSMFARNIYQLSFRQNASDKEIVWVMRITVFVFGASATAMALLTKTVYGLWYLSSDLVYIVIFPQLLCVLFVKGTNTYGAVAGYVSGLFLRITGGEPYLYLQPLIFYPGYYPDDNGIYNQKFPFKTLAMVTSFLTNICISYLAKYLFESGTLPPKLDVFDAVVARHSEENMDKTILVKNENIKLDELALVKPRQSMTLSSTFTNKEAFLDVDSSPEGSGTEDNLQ
CHT inh: inhibitors of human choline transporter CHT; CHT-expressing cells, membrane potential dye, choline response; stronger effect = lower value; B-score at 10 µM; actives 0.86% (n = 310,000);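 active means B-score over 3 SD under the library average, and starting fluorescence ratio not unusually high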;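 further: choline stimulus applied at its EC90 after an EC20 pre-addition; B-score computed on integrated fluorescence ratio after choline addition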
CHT act confirm: CHT activators, confirmation, cell-based, membrane potential dye, duplicate; shares compounds with CHT allo act; CHT-expressing cells, membrane potential dye fluorescence (FDSS); % of choline EC20–EC90 response window; HEK293 expressing CHT LV-AA mutant; choline added at its EC20; activation, % at 10 µM; actives 91% (n = 2,500);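 active means primary screen active, with duplicate mean activation above negative control mean plus 3 SD, cut at about 11% in these data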
HEK293 MP dye: membrane potential response in parental HEK293 cells, counter-screen for CHT activator project, cell-based, membrane potential dye. shares compounds with CHT allo act. membrane potential dye fluorescence (FDSS); measured after EC20 choline addition. ratio readout change at 10 µM, hits read low. actives 62% (n = 2,500);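 active means duplicate-averaged ratio beyond 3 SD from buffer wells, up or down, though filed actives are nearly all decreases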
Of the large screens only hits and unclear results are named; the others gave an inactive call (follow-up assays come after a bar, where shown). Hits are enriched below; roughly 1.3% of the tested compounds scored in any of these assays.

COc1ccc(C2=NC(C)(C)Cc3cc(OC)c(OC)cc32)cc1	CHT allo act 8.3 | CHT act confirm 67 | HEK293 MP dye -84
O=C(C1=C(O)C(=O)N(CC2CCCO2)C1c1ccc(Cl)cc1Cl)c1ccco1 (stereo unspecified)	none
Cc1ccc(S(=O)(=O)N(C)C)cc1NC(=O)COC(=O)c1ccc(Cl)cc1	none
NS(=O)(=O)c1ccc(NC(=O)c2ccc3nccnc3c2)cc1	CHT allo act 7.53 | CHT act confirm 38.7 | HEK293 MP dye -27.5
COC(=O)c1cc(C(=O)N2CCN(c3cccc(Cl)c3)CC2)cc([N+](=O)[O-])c1	CHT allo act 7.6 | CHT act confirm 33 | HEK293 MP dye inactive
O=C(NCCCn1ccnc1)/C(=C/c1ccc(F)cc1)NC(=O)c1ccccc1	none
CCN1/C(=C/C=C/C=C/C=C/c2sc3ccccc3[n+]2CC)Sc2ccccc21	CHT allo act 9.61 | CHT act confirm 28.6 | HEK293 MP dye -35.4
Cc1cccc2c(=O)cc(C)n(Cc3ccccc3)c12	none
c1ccc2c(c1)N1CCN=C1N2CCN1CCCCC1	CHT allo act 9.78 | CHT act confirm 79.7 | HEK293 MP dye -80.4
COc1cc(C2C(C#N)=C(N)Oc3cc(N)ccc32)cc(OC)c1OC (stereo unspecified)	CHT allo act 7.75 | CHT act confirm 40.4 | HEK293 MP dye inactive
CNC(=O)Cn1c(C)cc(=O)c2cccc(C)c21	CHT allo act 10 | CHT act confirm 63 | HEK293 MP dye -73
Cc1ccc(C(=O)c2c3ccc([N+](=O)[O-])cc3[n+]([O-])n2CCCN)cc1	CHT allo act 6.49 | CHT act confirm 33.6 | HEK293 MP dye -40
C[N+](C)(C)CC(=O)N1CCN(c2ccc3ccccc3n2)CC1	CHT allo act 8.73 (no result: procasp7 counter, proCasp3 act) | CHT act confirm 78.6 | HEK293 MP dye -62.9
Cc1cc(N2CCN(C)CC2)nc2ccc(NC(=O)c3ccc(Br)o3)cc12	none | CHT act confirm 44 | HEK293 MP dye -30
Oc1ccccc1N1CCN(c2ccc3ccccc3n2)CC1	none
Cn1c(=O)c2c(nc(CN3CCOCC3)n2CCCc2ccccc2)n(C)c1=O	none
Cc1oc2ccc(O)c(CN(C)C)c2c1C(=O)c1ccccc1	none
Cc1ccc2nc(Cl)c(/C=N/n3c(C)nnc3C)cc2c1	CHT allo act 8.04 | CHT act confirm 42.6 | HEK293 MP dye -53.5
O=C(Nc1ccc(F)c(Cl)c1)c1ccccc1	none
O=C(NCC(c1ccco1)N1CCc2ccccc2C1)c1ccc(Cl)cc1 (stereo unspecified)	none | CHT act confirm 10.8 | HEK293 MP dye inactive
CC[n+]1c(/C=C(\C)SC)sc2ccccc21	CHT allo act 7.35 | CHT act confirm 58.3 | HEK293 MP dye -24.8
Cc1c(CCOC(=O)c2cc([N+](=O)[O-])cc([N+](=O)[O-])c2)sc[n+]1CC(=O)c1ccc(Br)cc1	none
COc1ccc(/C=C/C(=O)Nc2ccc(NC(C)=O)cc2)cc1S(=O)(=O)N1CCOCC1	none
CCOc1ncccc1C(=O)Nc1cccc(-c2nnc3n2CCCCC3)c1	none
CCCCCCCC[n+]1c(C)n(-c2ccccc2)c2ccc(NC(C)=O)cc21	CHT allo act 10.1 | CHT act confirm 78.2 | HEK293 MP dye -32.7
CCN1CCc2c(sc(NC(=O)c3ccc(S(=O)(=O)N(C)CC4CCCO4)cc3)c2C(N)=O)C1 (stereo unspecified)	none | CHT act confirm 68.8 | HEK293 MP dye -37.8
CCOc1ccc(N(C)S(=O)(=O)c2ccc3[nH]cc(C(=O)NCC(OC)OC)c(=O)c3c2)cc1	none | CHT act confirm 21.0 | HEK293 MP dye inactive
COc1ccc(S(=O)(=O)N2CCCC2)cc1C(=O)N1CCCCC1	none
Cc1ccc(S(=O)(=O)N2CCCCC2)cc1NC(=O)C1CC1	none (no result: CHT allo act, CHT inh)
Cc1ccnc(SCCn2c(N3CCN(C)CC3)nc3c2c(=O)n(C)c(=O)n3C)n1	none
CC(C)CC(C(=O)N1CCc2ccccc2C1)N1C(=O)c2ccccc2C1=O (stereo unspecified)	none | CHT act confirm 39.3 | HEK293 MP dye inactive
O=C(Nc1ncccn1)c1ccc(Cl)c([N+](=O)[O-])c1	none
CCOC(=O)c1cnc2ccc(OCC)cc2c1N1CCN(c2ccccc2OC)CC1	none
CCOc1ccccc1-n1c(SCC(=O)Nc2nccs2)nnc1-c1ccoc1C	none | CHT act confirm inactive | HEK293 MP dye inactive
CCN1CCN(c2nc3c(c(=O)[nH]c(=O)n3C)n2CCSc2nc3ccccc3s2)CC1	CHT allo act 13 | CHT act confirm 40.3 | HEK293 MP dye -45.4
CCc1nnc(NC(=O)CSc2nnc(-c3ccoc3C)n2-c2ccccc2)s1	none
Oc1ccc(/C=N/Nc2cc(N3CCOCC3)nc(N3CCOCC3)n2)cc1O	CHT allo act 7.13 | CHT act confirm 46.7 | HEK293 MP dye -62.1
COc1ccccc1CN1CC(=O)N2CSC[C@H]2C1=O	none
CC[n+]1c(/C=C/Nc2ccccc2)sc2ccccc21	none | CHT act confirm 46.1 | HEK293 MP dye -50.8
COc1ccc(OC)c(S(=O)(=O)Nc2cc3c(cc2N2CCCC2)n(C)c(=O)c(=O)n3C)c1	CHT allo act 7.2 | CHT act confirm 53 | HEK293 MP dye -60
NS(=O)(=O)c1ccc2nc(NC(=O)Nc3ccc(F)cc3)sc2c1	none
Cn1c(=O)c(=O)n(C)c2cc(N3CCCC3)c(NS(=O)(=O)c3ccc(F)cc3)cc21	none
CCOC(=O)c1c(CSCc2ccccc2)oc2ccc(O)c(CN(C)C)c12	CHT allo act 10.5 | CHT act confirm 24.6 | HEK293 MP dye inactive
CCOC(=O)c1ccc2c(c1)n(CC)c(/C=C/N(C)c1ccccc1)[n+]2CC	CHT allo act 7.4 | CHT act confirm 44 | HEK293 MP dye -63
O=c1[nH]c2ccccc2nc1NCCN1CCOCC1	none
Cc1c(Cl)cccc1NC(=S)Nc1ccc(S(=O)(=O)Nc2ncccn2)cc1	none (no result: CHT allo act, CHT inh)
CSCCC(NS(=O)(=O)c1ccccc1)C(=O)OCc1cc(=O)oc2cc(O)ccc12 (stereo unspecified)	none
CC(c1ccccc1)N(CCC(c1ccccc1)C1CCOC(C)(C)C1)C(=O)c1ccco1 (stereo unspecified)	CHT allo act 6.41 | CHT act confirm 33.5 | HEK293 MP dye inactive
COc1cc(OC)c([N+](=O)[O-])cc1/C=N/NC(=O)c1ccncc1	none | CHT act confirm 37.4 | HEK293 MP dye -38.4
COc1ccc(C(CCNCc2ccc(OC)c(OC)c2)c2ccc(F)cc2)cc1 (stereo unspecified)	CHT allo act 7.4 | CHT act confirm 28 | HEK293 MP dye inactive
O=C(CCCCCN1C(=O)[C@@H]2Cc3ccccc3CN2C1=O)Nc1ccccc1F	none
